These results are taken from paper PMC3262452 (Virology, 2011).

Series [1] has as its system HOS cells. Description: XTT cell viability assay. As to conditions: read-out: CC50 XTT. Format: cell-based, human. The essentials:
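HOS cells were grown in DMEM with 3.5% fetal bovine serum, 3.5% newborn calf serum and penicillin/streptomycin, then exposed to test compounds. Viability was measured with a commercial XTT kit, in which mitochondrial enzymes reduce the tetrazolium to an orange product read by absorbance. CC50 is the concentration killing half the HOS cells. Runs were done once or twice.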
For orientation: Tetrazolium dyes change colour on reduction, which living cells bring about.

Series [2] has as its system WT HIV. Briefly: microbe, parasite or virus in culture. Format: cell-based, HIV-1.
Series [3] deals with HIV-1 RT DNA polymerase (Human immunodeficiency virus type 1 group M subtype B, UniProt P04585). Description: In vitro RT RNA-dependent DNA polymerase activity. Format: biochemical. As to conditions: read-out: IC50 RT-DNA polymerase, recombinant HIV-1 RT.
Series [4] has as its system HOS cells. Description: ATP based luciferase assay. Format: cell-based, human. As to conditions: for CC50: read-out: CC50 ATP-lite, HOS cells.
The test system of series [5] is AZT-R HIV. Briefly: microbe, parasite or virus in culture. Format: cell-based, HIV-1.
Series [6] deals with wt HIV-1 RT RNase H (Human immunodeficiency virus type 1 group M subtype B, UniProt P04585). Briefly: In vitro RT-RNase H activity. As to conditions: read-out: IC50 RT-RNase H, recombinant HIV-1 RT. Format: biochemical.
The mark [7] stands for this setting: read-out: IC50 WT HIV, RNHI alone, HOS cells, luciferase based assay.
The mark [8] stands for this setting: read-out: IC50 AZT-R HIV, RNHI alone, HOS cells, luciferase based assay.
[9] abbreviates: Human immunodeficiency virus 1, HOS, read-out: AZT IC50.
Where [10] appears, read: Human immunodeficiency virus 1, HOS, read-out: AZT IC50 + NaN3.
The mark [11] stands for this setting: Human immunodeficiency virus 1, HOS, read-out: 3TC IC50.

For orientation: CC50 means the concentration at which the toxic effect on the cells reaches its halfway point. What is called IC50 is the concentration at which inhibition is half-maximal.

Read-outs that look alike come from different tables or passages of the source. Marks after values point to notes of the source that are not given here.

In the case of `O=C(CSc1ncccc1C(=O)O)c1ccc(O)c(O)c1` [F3253-0041], the results for the CC50 in series [1] and in series [4] were 370 µM and 160 µM, respectively. The entries for the “effect of RNHI on the AZT IC50 (fold increase)” value in series [2] and in series [5] were “little to no effect” and “decreased the AZT IC50”, respectively. For the same molecule, the IC50 in series [2] (setting [7]) is 70 µM; in series [3] it was > 100 µM; in series [5] (setting [8]), 59 µM; in series [6] it was 2.9 ± 1.1 µM. Besides, the “% ATP relative to untreated HOS” value in series [4] (70 μM, one or two assays) is 92^a %.

On to `Cc1cn([C@H]2C[C@H](N=[N+]=[N-])[C@@H](CO)O2)c(=O)[nH]c1=O` [AZT, zidovudine, reference compound], for which the IC50 turned out to be 0.004 ± 0.003 µM in series [2] (setting [9]), 0.004 ± 0.002 µM in series [2] (setting [10]), 0.041 ± 0.038 µM in series [5] (setting [9]) and 0.056 ± 0.037 µM in series [5] (setting [10]). In addition, the “Fold decrease of AZT IC50 by NVP” value in series [2] (WT HIV, 40 nM NVP, not statistically significant) was 1 fold; in series [5] (AZT-R HIV, 40 nM NVP, not statistically significant), 2 fold. The “Fold decrease of AZT IC50 by NaN3” value is on record as 0 fold in series [2] (WT HIV, 0.5 mM NaN3, not statistically significant) and 1.4 fold in series [5] (AZT-R HIV, 0.5 mM NaN3, not statistically significant).

In the case of `Cc1c[nH]c2c1C(c1ccc(O)c(O)c1)C(C#N)=C(N)O2` (stereo not shown) [F0915-1507], the CC50 in series [1] amounted to 52 µM; in series [4] it was 44 ± 14 µM. The “effect of RNHI on the AZT IC50 (fold increase)” value in series [2] and in series [5] was “no significant effect” each time. For the same molecule, the IC50 in series [2] (setting [7]) was 50 µM; in series [3], > 100 µM; in series [5] (setting [8]), 49 µM; in series [6], 5.8 ± 2.2 µM. For the same molecule, in series [4] (50 μM, one or two assays), the “% ATP relative to untreated HOS” value is 46^a %.

Regarding `[N-]=[N+]=[N-].[Na+]` [NaN3, sodium azide, reference compound], the “effect of NaN3 on the IC50 for AZT” value in series [2] and in series [5] was “no significant effect” each time. Further, the “% ATP relative to untreated HOS” value in series [4] (0.5 mM) is reported as 31 ± 8%. For the same molecule, in series [4] (0.5 mM NaN3), the “reduction of the level of ATP in HOS cells” value is listed as ~ 70%.

For `O=C1NC(=Nc2ccccc2O)S/C1=C/c1ccc(O)c(O)c1` [F0888-0058], the CC50 in series [1] was found to be 16 ± 5 µM; in series [4], 14 ± 3 µM. Besides, in series [2], the “effect of RNHI on the 3TC IC50 (fold increase)” value is recorded as ~ 1.7 fold. Moreover, the “effect of RNHI on the AZT IC50 (fold increase)” value in series [2] was “no significant effect”; in series [5], 2 fold. In addition, the IC50 worked out at 34 µM in series [2] (setting [7]), 29.6 ± 1.4 µM in series [3], 30 µM in series [5] (setting [8]) and 5 ± 2.6 µM in series [6]. In series [4] (20 μM), the “% ATP relative to untreated HOS” value is reported as 41 ± 4%. For the same molecule, the “effect of RNHI on the 3TC IC50” value in series [5] is on record as “did not see a significant effect”.

In the case of `Cc1ccnc2c1NC(=O)c1cccnc1N2C1CC1` [NVP, nevirapine, reference compound], the “reduction of infectivity of the virus stock” value in series [2] (40 nM NVP, HOS cells) is ~ 60%. In addition, in series [5] (Human immunodeficiency virus 1, HOS, read-out: IC50 of NVP for blocking replication), the IC50 stood at 0.027 ± 0.001 µM.

With `O=C(O)CC1CC(=O)Oc2c1ccc(O)c2O` (stereo not shown) [F3284-8495], the CC50 in series [1] was found to be 120 µM; in series [4], 67 µM. The “effect of RNHI on the AZT IC50 (fold increase)” value in series [2] is recorded as “little to no effect”; in series [5], “decreased the AZT IC50”. In addition, the IC50 in series [2] (setting [7]) was 58 µM; in series [3] it was > 100 µM; in series [5] (setting [8]), 54 µM; in series [6], 3.3 ± 0.7 µM. Further, the “% ATP relative to untreated HOS” value in series [4] (70 μM, one or two assays) is 87^a %.

`O=C1S/C(=C\c2ccc(O)c(O)c2)C(=O)N1c1ccc(O)cc1` [F0444-0019]: the CC50 in series [1] was found to be 24 ± 3 µM; in series [4] it was 14 ± 6 µM. The “effect of RNHI on the 3TC IC50 (fold increase)” value in series [2] is ~ 3 fold. Moreover, the “effect of RNHI on the AZT IC50 (fold increase)” value in series [2] and in series [5] was ~ 5 fold in each case. Also, the IC50 in series [2] (setting [7]) came to 24 µM; in series [3], 18.5 ± 5.9 µM; in series [5] (setting [8]), 28 µM; in series [6], 5 ± 1.8 µM. Also, the “% ATP relative to untreated HOS” value in series [4] (20 μM) was 36 ± 10%. In series [5], the “effect of RNHI on the 3TC IC50” value was “insignificant”.

As for `Nc1ccn([C@H]2CS[C@@H](CO)O2)c(=O)n1` [3TC, 2', 3'-dideoxy-3'-thiacytidine, reference compound], the “Fold decrease of 3TC IC50 by NVP” value in series [2] was 2 fold; in series [5], ~2 fold. Further, the IC50 in series [2] (setting [11]) was 8 ± 3 µM; in series [5] (setting [11]), 24 ± 14 µM.
